{"source": "ChEMBL document CHEMBL4219124", "about": "“Alleviating CYP and hERG liabilities by structure optimization of dihydrofuran-fused tricyclic benzo[d]imidazole series - Potent, selective and orally efficacious microsomal prostaglandin E synthase-1 (mPGES-1) inhibitors: Part-2” (Bioorg Med Chem Lett, 2018)", "key": {"[1]": {"test": "Ratio of drug uptake in brain to plasma of Dunkin-Hartley guinea pig LPS-induced hyperalgesia pain model at 10 mg/kg, po administered 2 hrs prior to LPS challenge measured 7 hrs post dose", "assay_type": "ADME, organism-based, Cavia porcellus", "conditions": "brain and plasma, read-out: BPR", "outline": "(§1)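 Guinea pigs dosed orally at 10, 30 or 100 mg/kg 2 h before intraplantar LPS in the right hind paw; thermal hyperalgesia scored. Plasma (ng/mL) and brain (ng/g) levels taken 7 h post dose; brain/plasma ratio computed. Means of 6–9 animals per group, single experiment.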"}, "Canis familiaris [2]": {"test_system": "Canis familiaris", "test": "Toxicity in Beagle dog assessed as emesis at 10 mg/kg, po", "assay_type": "organism-based, Canis lupus familiaris", "conditions": "in vivo"}, "Cavia porcellus [3]": {"test_system": "Cavia porcellus", "test": "Analgesic activity in Dunkin-Hartley guinea pig hyperalgesia pain model assessed as inhibition of LPS-induced hyperalgesia administered orally 2 hrs prior to LPS challenge measured after 4.5 hrs", "assay_type": "functional", "conditions": "po", "outline": "(§2)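 Guinea pigs received compound orally, once daily, at 10, 30 or 100 mg/kg, 2 h before LPS was injected into the plantar surface of the right paw. Saline-injected animals served as the comparison for thermal hyperalgesia. Plasma and brain drug levels taken 7 h after dosing, mean of n = 6–9 per group, from a single experiment.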"}, "Cavia porcellus [4]": {"test_system": "Cavia porcellus", "test": "Analgesic activity in Dunkin-Hartley guinea pig hyperalgesia pain model assessed as inhibition of LPS-induced hyperalgesia at 10 mg/kg, po administered 2 hrs prior to LPS challenge measured after 4.5 hrs relative to control", "assay_type": "functional", "outline": "as §2"}, "Cavia porcellus [5]": {"test_system": "Cavia porcellus", "test": "Analgesic activity in Dunkin-Hartley guinea pig hyperalgesia pain model assessed as inhibition of LPS-induced hyperalgesia at 30 mg/kg, po administered 2 hrs prior to LPS challenge measured after 4.5 hrs relative to control", "assay_type": "functional", "outline": "as §2"}, "Cavia porcellus [6]": {"test_system": "Cavia porcellus", "test": "Analgesic activity in Dunkin-Hartley guinea pig hyperalgesia pain model assessed as inhibition of LPS-induced hyperalgesia at 100 mg/kg, po administered 2 hrs prior to LPS challenge measured after 4.5 hrs relative to control", "assay_type": "functional", "outline": "as §2"}, "[7]": {"test": "Plasma concentration in Dunkin-Hartley guinea pig LPS-induced hyperalgesia pain model at 10 mg/kg, po administered 2 hrs prior to LPS challenge measured 7 hrs post dose", "assay_type": "ADME, organism-based, Cavia porcellus", "outline": "as §1"}, "[8]": {"test": "Drug uptake in brain of Dunkin-Hartley guinea pig LPS-induced hyperalgesia pain model at 30 mg/kg, po administered 2 hrs prior to LPS challenge measured 7 hrs post dose", "assay_type": "ADME, organism-based, Cavia porcellus", "conditions": "read-out: Drug uptake", "outline": "as §2"}, "[9]": {"test": "Drug uptake in brain of Dunkin-Hartley guinea pig LPS-induced hyperalgesia pain model at 100 mg/kg, po administered 2 hrs prior to LPS challenge measured 7 hrs post dose", "assay_type": "ADME, organism-based, Cavia porcellus", "conditions": "read-out: Drug uptake", "outline": "as §2"}, "[10]": {"test": "Ratio of drug uptake in brain to plasma of Dunkin-Hartley guinea pig LPS-induced hyperalgesia pain model at 100 mg/kg, po administered 2 hrs prior to LPS challenge measured 7 hrs post dose", "assay_type": "ADME, organism-based, Cavia porcellus", "conditions": "read-out: BPR", "outline": "as §1"}, "[11]": {"test": "Ratio of plasma concentration in Dunkin-Hartley guinea pig LPS-induced hyperalgesia pain model to IC50 for mPGES1 in guinea pig whole blood", "assay_type": "ADME", "conditions": "in vivo"}, "Cavia porcellus [12]": {"test_system": "Cavia porcellus", "test": "Analgesic activity in Dunkin-Hartley guinea pig MIA-induced osteoarthritic pain model assessed as reversal of incapacitance administered orally on day 3 measured 6 to 7 hrs post dose", "assay_type": "functional", "outline": "(§3)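 Day 0: monoiodoacetate injected into the right shoulder joint of guinea pigs; saline-injected animals as comparison. Day 3: compound given orally at 100, 250 or 500 mg/kg, and weight-bearing incapacitance on the injected forelimb measured. Plasma sampled at the PD time point, n = 6–8 per group, single experiment.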"}, "Cavia porcellus [13]": {"test_system": "Cavia porcellus", "test": "Analgesic activity in Dunkin-Hartley guinea pig MIA-induced osteoarthritic pain model assessed as reversal of incapacitance at 250 mg/kg, po administered on day 3 measured 6 to 7 hrs post dose relative to control", "assay_type": "functional", "outline": "as §3"}, "Cavia porcellus [14]": {"test_system": "Cavia porcellus", "test": "Analgesic activity in Dunkin-Hartley guinea pig MIA-induced osteoarthritic pain model assessed as reversal of incapacitance at 500 mg/kg, po administered on day 3 measured at 6 to 7 hrs relative to control", "assay_type": "functional", "outline": "as §3"}, "[15]": {"test": "Plasma concentration in Dunkin-Hartley guinea pig MIA-induced osteoarthritic pain model at 500 mg/kg, po measured 2 hrs post dose", "assay_type": "ADME, organism-based, Cavia porcellus", "outline": "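Intra-articular MIA into the right shoulder joint on day 0; oral dosing at 100, 250 or 500 mg/kg on day 3, incapacitance (forelimb weight bearing) measured. Plasma concentration sampled 2 h post dose. Means of 6–8 animals per group, single experiment.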"}, "[16]": {"test": "Ratio of plasma concentration in Dunkin-Hartley guinea pig MIA-induced osteoarthritic pain model to IC50 for mPGES1 in guinea pig whole blood", "assay_type": "ADME", "conditions": "in vivo"}, "[17]": {"test": "Ratio of plasma concentration in Dunkin-Hartley guinea pig MIA-induced osteoarthritic pain model to IC50 for mPGES1 in human whole blood", "assay_type": "ADME", "conditions": "in vivo"}, "Canis familiaris [18]": {"test_system": "Canis familiaris", "test": "Oral bioavailability in Beagle dog at 10 mg/kg", "assay_type": "ADME, organism-based, Canis lupus familiaris", "conditions": "in vivo", "outline": "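Plasma PK after 1 mg/kg i.v. and 10 mg/kg p.o.; %F from both routes. Rat: male Sprague-Dawley, oral 0.5% methylcellulose suspension, i.v. 20% NMP/20% ethanol/60% PEG 200, n = 3. Dog oral: Tween 80 2.5 μL/mL + 0.5% MC suspension. Monkey oral: same Tween/MC suspension; i.v. 10% NMP/10% ethanol/10% PEG/70% PEG200-water premix.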"}}}
{"compound": "CC1(C)Cc2c(c(C(=O)Nc3ccc(F)c(C(F)(F)F)c3)cc3nc(Nc4c(F)cccc4Cl)[nH]c23)O1", "values": [{"measurement": "Kp at 7 h", "setting": "[1]", "result": 1.02}, {"measurement": "Activity", "setting": "Canis familiaris [2]", "result": "Non-Toxic"}, {"measurement": "ED50", "setting": "Cavia porcellus [3]", "result": 39.6, "unit": "mg/kg"}, {"measurement": "inhibition in vivo at 10 mg/kg", "setting": "Cavia porcellus [4]", "result": 20, "unit": "%"}, {"measurement": "inhibition in vivo at 30 mg/kg", "setting": "Cavia porcellus [5]", "result": 44, "unit": "%"}, {"measurement": "inhibition in vivo at 100 mg/kg", "setting": "Cavia porcellus [6]", "result": 66, "unit": "%"}, {"measurement": "concentration at 7 h", "setting": "[7]", "result": 94, "unit": "ng/mL"}, {"measurement": "concentration at 7 h", "setting": "[8]", "result": 87, "unit": "ng/g"}, {"measurement": "concentration at 7 h", "setting": "[9]", "result": 1150, "unit": "nM"}, {"measurement": "Kp at 7 h", "setting": "[10]", "result": 1.06}, {"measurement": "Ratio", "setting": "[11]", "result": 2}, {"measurement": "Activity", "setting": "Cavia porcellus [12]", "result": "Dose-dependent effect"}, {"measurement": "ED50", "setting": "Cavia porcellus [12]; po", "result": 106, "unit": "mg/kg"}, {"measurement": "Activity", "setting": "Cavia porcellus [13]", "result": 73, "unit": "%"}, {"measurement": "Activity", "setting": "Cavia porcellus [14]", "result": 83, "unit": "%"}, {"measurement": "concentration at 2 h", "setting": "[15]", "result": 3540, "unit": "nM"}, {"measurement": "Ratio", "setting": "[16]", "result": 7}, {"measurement": "Ratio", "setting": "[17]", "result": 17}]}
{"compound": "CC1(C)Cc2c(c(C(=O)Nc3ccc(C(F)(F)F)cn3)cc3nc(Nc4c(Cl)cccc4Cl)[nH]c23)O1", "values": [{"measurement": "F", "setting": "Canis familiaris [18]", "result": 25, "unit": "%"}]}
